Assay results published in ChEMBL document CHEMBL1125112, “Antitumor imidazotetrazines. 20. Preparation of the 8-acid derivative of mitozolomide and its utility in the preparation of active antitumor agents” (1990).

Legend:
[1] = test system: L1210; experiment: In vivo antitumor activity against the L1210 leukemia cell line in mouse species B6D2F1 after peroral administration (inoculum cells-10E5,ip at the dose of 160 mg/kg; type: functional; conditions: route oral
[2] = test system: L1210; experiment: In vivo antitumor activity against the L1210 leukemia cell line in mouse species B6D2F1 after peroral administration (inoculum cells-10E5,ip) at the dose of 320 mg/kg; type: functional; conditions: route oral
[3] = test system: L1210; experiment: In vivo antitumor activity against the L1210 leukemia cell line in mouse species B6D2F1 after peroral administration (inoculum cells-10E5,ip) at the dose of 40 mg/kg; type: functional; conditions: route oral
[4] = test system: L1210; experiment: In vivo antitumor activity against the L1210 leukemia cell line in mouse species B6D2F1 after peroral administration (inoculum cells-10E5,ip) at the dose of 80 mg/kg; type: functional; conditions: route oral
[5] = test system: L1210; experiment: In vivo antitumor activity against the L1210 leukemia cell line in mouse species B6D2F1 after peroral administration (inoculum cells-10E5,ip)at the dose of 320 mg/kg on 7th day; type: functional; conditions: route oral
Outline: (§1)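 B6D2F1 mice were inoculated with 10^5 L1210 leukemia cells, ip or iv as the line states. Compound was given orally as a suspension in 1% (carboxymethyl)cellulose in water, dosed on day 1 or 3, over 28–39 days. T/C% = mean death day of treated/mean death day of controls. Survivors to the end were counted in groups of 7–8.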

[6] = test system: L1210; experiment: In vivo antitumor activity against the L1210 leukemia cell line in mouse species B6D2F1 after peroral administration (inoculum cells-10E5,ip) at the dose of 80 mg/kg on 8th day; type: functional; conditions: route oral; outline: as §1
[7] = test system: L1210; experiment: In vivo antitumor activity against the L1210 leukemia cell line in mouse species B6D2F1 after peroral administration (inoculum cells-10E5,ip) at the dose of 160 mg/kg on 8th day; type: functional; conditions: route oral; outline: as §1
[8] = test system: L1210; experiment: In vivo antitumor activity against the L1210 leukemia cell line in mouse species B6D2F1 after peroral administration (inoculum cells-10E5,ip) at the dose of 40 mg/kg on 8th day; type: functional; conditions: route oral; outline: as §1
[9] = test system: TLX-5; experiment: (§2) In vivo antitumor activity against the TLX5 lymphoma cell line in mouse species CBA/CA after intraperitoneal administration (inoculum cells-2x10E5,sc) at the dose of 160 mg/kg on 5th day; type: functional
Outline: (§3)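 CBA/CA mice were inoculated with 2 × 10^5 TLX5 lymphoma cells. Drug given intraperitoneally in 10% Me2SO in arachis oil, 5 mice per dose, and the experiment lasted 60 days. Survivors at 60 days were recorded. T/C % = mean death day of treated animals / mean death day of control animals.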

[10] = test system: TLX-5; experiment: In vivo antitumor activity against the TLX5 lymphoma cell line in mouse species CBA/CA after intraperitoneal administration (inoculum cells-2x10E5,sc) at the dose of 20 mg/kg; type: functional; outline: as §3
[11] = test system: TLX-5; experiment: In vivo antitumor activity against the TLX5 lymphoma cell line in mouse species CBA/CA after intraperitoneal administration (inoculum cells-2x10E5,sc) at the dose of 320 mg/kg; type: functional; outline: as §3
[12] = test system: TLX-5; experiment: (§4) In vivo antitumor activity against the TLX5 lymphoma cell line in mouse species CBA/CA after intraperitoneal administration (inoculum cells-2x10E5,sc) at the dose of 40 mg/kg; type: functional; outline: as §3
[13] = test system: TLX-5; experiment: In vivo antitumor activity against the TLX5 lymphoma cell line in mouse species CBA/CA after intraperitoneal administration (inoculum cells-2x10E5,sc) at the dose of 80 mg/kg; type: functional; outline: as §3
[14] = test system: TLX-5; experiment: (§5) In vivo antitumor activity against the TLX5 lymphoma cell line in mouse species CBA/CA after intraperitoneal administration (inoculum cells-2x10E5,sc) at the dose of 160 mg/kg; type: functional
Outline: (§6)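 CBA/CA mice were implanted sc with 2 × 10^5 TLX5 lymphoma cells. Compound was given ip on day 3 in 10% Me2SO in arachis oil, over 60 days, in groups of 5. T/C% = mean death day of treated/mean death day of controls. Survivors to day 60 were counted.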

[15] = test system: TLX-5; experiment: In vivo antitumor activity against the TLX5 lymphoma cell line in mouse species CBA/CA after intraperitoneal administration (inoculum cells-2x10E5,sc) at the dose of 20 mg/kg on 5th day; type: functional
[16] = test system: TLX-5; experiment: In vivo antitumor activity against the TLX5 lymphoma cell line in mouse species CBA/CA after intraperitoneal administration (inoculum cells-2x10E5,sc) at the dose of 320 mg/kg on 5th day; type: functional
[17] = test system: TLX-5; experiment: (§7) In vivo antitumor activity against the TLX5 lymphoma cell line in mouse species CBA/CA after intraperitoneal administration (inoculum cells-2x10E5,sc) at the dose of 40 mg/kg on 5th day; type: functional
[18] = test system: TLX-5; experiment: In vivo antitumor activity against the TLX5 lymphoma cell line in mouse species CBA/CA after intraperitoneal administration (inoculum cells-2x10E5,sc) at the dose of 80 mg/kg on 5th day; type: functional
[19] = test system: TLX-5; experiment: In vivo antitumor activity against the TLX5 lymphoma cell line in mouse species CBA/CA after intraperitoneal administration (inoculum cells-2x10E5,ip) at the dose of 80 mg/kg; type: functional; outline: as §3
[20] = test system: TLX-5; experiment: In vivo antitumor activity against the TLX5 lymphoma cell line in mouse species CBA/CA after intraperitoneal administration (inoculum cells-2x10E5,ip) at the dose of 160 mg/kg on 5th day; type: functional
[21] = test system: TLX-5; experiment: In vivo antitumor activity against the TLX5 lymphoma cell line in mouse species CBA/CA after intraperitoneal administration (inoculum cells-2x10E5,ip) at the dose of 320 mg/kg on 5th day; type: functional
[22] = test system: TLX-5; experiment: In vivo antitumor activity against the TLX5 lymphoma cell line in mouse species CBA/CA after intraperitoneal administration (inoculum cells-2x10E5,ip) at the dose of 80 mg/kg on 5th day; type: functional
[23] = test system: TLX-5; experiment: In vivo antitumor activity against the TLX5 lymphoma cell line in mouse species CBA/CA after intraperitoneal administration (inoculum cells-2x10E5,sc) at the dose of 160 mg/kg
[24] = test system: L1210; experiment: In vivo antitumor activity against the L1210 leukemia cell line in mouse species B6D2F1 after intraperitoneal administration (inoculum cells-10E5,ip) at the dose of 200 mg/kg; type: functional
[25] = test system: L1210; experiment: In vivo antitumor activity against the L1210 leukemia cell line in mouse species B6D2F1 after intraperitoneal administration (inoculum cells-10E5,ip) at the dose of 50 mg/kg; type: functional
[26] = test system: L1210; experiment: In vivo antitumor activity against the L1210 leukemia cell line in mouse species B6D2F1 after intraperitoneal administration (inoculum cells-10E5,ip) at the dose of 100 mg/kg; type: functional
[27] = test system: L1210; experiment: In vivo antitumor activity against the L1210 leukemia cell line in mouse species B6D2F1 after intraperitoneal administration (inoculum cells-10E5,ip) at the dose of 100 mg/kg on 7th day; type: functional
[28] = test system: L1210; experiment: In vivo antitumor activity against the L1210 leukemia cell line in mouse species B6D2F1 after intraperitoneal administration (inoculum cells-10E5,ip) at the dose of 200 mg/kg on 7th day; type: functional
[29] = test system: L1210; experiment: In vivo antitumor activity against the L1210 leukemia cell line in mouse species B6D2F1 after intraperitoneal administration (inoculum cells-10E5,ip) at the dose of 50 mg/kg on 7th day; type: functional
[30] = test system: TLX-5; experiment: In vivo antitumor activity against the TLX5 lymphoma cell line in mouse species CBA/CA after intraperitoneal administration (inoculum cells-2x10E5,sc) at the dose of 10 mg/kg; type: functional
[31] = test system: TLX-5; experiment: as §5; type: functional; outline: as §3; remark: listed apart in the source
[32] = test system: TLX-5; experiment: In vivo antitumor activity against the TLX5 lymphoma cell line in mouse species CBA/CA after intraperitoneal administration (inoculum cells-2x10E5,sc) at the dose of 10 mg/kg on 5th day; type: functional
[33] = test system: TLX-5; experiment: as §2; type: functional; remark: listed apart in the source
[34] = test system: L1210; experiment: In vivo antitumor activity against the L1210 leukemia cell line in mouse species B6D2F1 after peroral administration (inoculum cells-10E5,iv) at the dose of 200 mg/kg; type: functional; conditions: route oral
[35] = test system: L1210; experiment: In vivo antitumor activity against the L1210 leukemia cell line in mouse species B6D2F1 after peroral administration (inoculum cells-10E5,iv) at the dose of 100 mg/kg; type: functional; conditions: route oral
[36] = test system: L1210; experiment: In vivo antitumor activity against the L1210 leukemia cell line in mouse species B6D2F1 after peroral administration (inoculum cells-10E5,iv) at the dose of 50 mg/kg; type: functional; conditions: route oral
[37] = test system: L1210; experiment: In vivo antitumor activity against the L1210 leukemia cell line in mouse species B6D2F1 after peroral administration (inoculum cells-10E5,iv) at the dose of 100 mg/kg on 7th day; type: functional; conditions: route oral; outline: as §1
[38] = test system: L1210; experiment: In vivo antitumor activity against the L1210 leukemia cell line in mouse species B6D2F1 after peroral administration (inoculum cells-10E5,iv) at the dose of 200 mg/kg on 7th day; type: functional; conditions: route oral; outline: as §1
[39] = test system: L1210; experiment: In vivo antitumor activity against the L1210 leukemia cell line in mouse species B6D2F1 after peroral administration (inoculum cells-10E5,iv) at the dose of 50 mg/kg on 7th day; type: functional; conditions: route oral; outline: as §1
[40] = test system: TLX-5; experiment: as §7; type: functional; outline: as §3; remark: listed apart in the source
[41] = test system: TLX-5; experiment: as §4; type: functional; outline: as §6; remark: listed apart in the source

## O=C(O)c1ncn2c(=O)n(CCCl)nnc12
[1]
  T/C: 107%
[2]
  T/C: 106%
[3]
  T/C: 102%
[4]
  T/C: 101%
[5]
  Survivors: 0
[6]
  Survivors: 0
[7]
  Survivors: 0
[8]
  Survivors: 0
[9]
  T/C: 108%
[10]
  T/C: 102%
[11]
  T/C: 223%
[12]
  T/C: 103%
[13]
  T/C: 106%
[14]
  Survivors: 0
[15]
  Survivors: 0
[16]
  Survivors: 0
[17]
  Survivors: 0
[18]
  Survivors: 0

## O=C(NNc1ccccc1)c1ncn2c(=O)n(CCCl)nnc12
[19]
  T/C: 107%
[20]
  Survivors: 0
[21]
  Survivors: 0
[22]
  Survivors: 0
[23]
  T/C: 169%

## CCOC(=O)c1ncn2c(=O)n(CCCl)nnc12
[24]
  T/C: 137%
[25]
  T/C: 113%
[26]
  T/C: 120%
[27]
  Survivors: 0
[28]
  Survivors: 0
[29]
  Survivors: 0
[30]
  T/C: 89%
[31]
  T/C: 113%
[10]
  T/C: 98%
[12]
  T/C: 104%
[13]
  T/C: 91%
[32]
  Survivors: 0
[33]
  Survivors: 0
[15]
  Survivors: 0
[17]
  Survivors: 0
[18]
  Survivors: 0

## CONC(=O)c1ncn2c(=O)n(CCCl)nnc12
[34]
  T/C: 205%
[35]
  T/C: 179%
[36]
  T/C: 117%
[37]
  Survivors: 0
[38]
  Survivors: 0
[39]
  Survivors: 0
[31]
  T/C: >325%
[10]
  T/C: 103%
[40]
  T/C: 116%
[13]
  T/C: 185%
[33]
  Survivors: 3
[15]
  Survivors: 0
[16]
  Survivors: 0
[41]
  Survivors: 0
[18]
  Survivors: 0
